# Columns and labels:
# hpol λ = molecular target: T1, hpol λ (Homo sapiens, UniProt Q9UGP5); assay: TAMRA strand-displacement selectivity assay, X-family pol; type: biochemical; settings: 10 μM IAG-10, 10 nM hpol λ
# T1 sequence (Q9UGP5 251-575 limits assumed): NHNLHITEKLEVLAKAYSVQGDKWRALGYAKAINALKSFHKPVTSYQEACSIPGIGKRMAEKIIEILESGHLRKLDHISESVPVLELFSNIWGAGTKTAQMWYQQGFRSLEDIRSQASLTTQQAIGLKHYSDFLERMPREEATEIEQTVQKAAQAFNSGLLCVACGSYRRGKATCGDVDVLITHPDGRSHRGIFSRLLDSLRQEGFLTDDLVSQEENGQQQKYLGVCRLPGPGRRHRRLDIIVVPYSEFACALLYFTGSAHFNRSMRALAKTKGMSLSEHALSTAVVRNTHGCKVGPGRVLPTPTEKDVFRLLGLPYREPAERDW
# hpol ι = molecular target: T2, hpol ι (Homo sapiens, UniProt Q9UNA4); assay: Gel-based primer extension assay; type: biochemical; settings: 10 μM IAG-10, 10 nM hpol ι
# T2 sequence (Q9UNA4 1-446): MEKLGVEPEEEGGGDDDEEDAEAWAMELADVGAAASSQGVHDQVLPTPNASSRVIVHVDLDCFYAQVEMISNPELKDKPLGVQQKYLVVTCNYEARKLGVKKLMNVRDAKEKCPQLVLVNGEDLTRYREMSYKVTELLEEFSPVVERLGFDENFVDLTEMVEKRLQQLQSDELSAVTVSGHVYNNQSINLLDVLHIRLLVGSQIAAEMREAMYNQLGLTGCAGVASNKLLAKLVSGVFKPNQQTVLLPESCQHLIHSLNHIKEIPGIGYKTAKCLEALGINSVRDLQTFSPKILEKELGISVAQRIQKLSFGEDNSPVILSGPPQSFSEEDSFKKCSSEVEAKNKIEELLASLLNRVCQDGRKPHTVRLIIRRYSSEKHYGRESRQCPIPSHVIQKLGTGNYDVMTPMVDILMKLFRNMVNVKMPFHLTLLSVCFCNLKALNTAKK
# [1] = system: hpol κ-proficient HAP-1 cells; assay: Alkaline comet assay; type: cell-based, human
# Method in brief: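 100 000 HAP-1 cells per well, test compound 0.5 μM alone or with alkylating agent (100 μM), 1 h; DMSO control. Cells embedded in low-melting agarose (200–300 per well), lysed 1 h, alkaline unwinding (200 mM NaOH, 1 mM EDTA) 20 min RT, electrophoresis 21 V, 30 min, 4 °C, SYBR Gold stain. Read-out is % DNA in tail per cell; ≥20 cells per replicate, three biological replicates, mean ±SD.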
# hpol η = molecular target: T3, hpol η (Homo sapiens, UniProt Q9Y253); assay: TAMRA strand-displacement fluorescence assay of DNA polymerase activity; type: biochemical; settings: 95% CI in parentheses
# T3 sequence (Q9Y253 1-437): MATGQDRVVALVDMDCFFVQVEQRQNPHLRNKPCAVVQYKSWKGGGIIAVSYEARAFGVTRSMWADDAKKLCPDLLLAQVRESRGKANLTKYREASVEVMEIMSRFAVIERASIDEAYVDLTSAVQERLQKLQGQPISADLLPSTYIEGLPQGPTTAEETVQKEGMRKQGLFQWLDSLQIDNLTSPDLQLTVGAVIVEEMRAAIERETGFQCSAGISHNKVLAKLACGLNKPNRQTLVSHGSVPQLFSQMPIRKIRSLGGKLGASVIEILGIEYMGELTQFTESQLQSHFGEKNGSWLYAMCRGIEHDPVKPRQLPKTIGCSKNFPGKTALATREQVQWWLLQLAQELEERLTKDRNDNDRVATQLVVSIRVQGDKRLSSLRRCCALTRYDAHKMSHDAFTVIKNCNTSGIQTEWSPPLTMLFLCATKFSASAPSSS
# [2] = molecular target: T4, hpol η binding to primer-template DNA (Homo sapiens, UniProt Q9Y253); assay: Fluorescence anisotropy DNA binding assay; settings: inhibitor concentration near the IC50 for pol activity; 2 nM FAM-labeled p/t-DNA
# T4 sequence (Q9Y253 1-437): T3 sequence (Q9Y253 1-437)
# pol Dpo1 = molecular target: T5, pol Dpo1 (Saccharolobus solfataricus, UniProt P26811); assay: TAMRA strand-displacement selectivity assay, B-family pol; type: biochemical, Sulfolobus solfataricus; settings: 10 μM IAG-10, 25 nM Dpo1
# T5 sequence (P26811 1-882): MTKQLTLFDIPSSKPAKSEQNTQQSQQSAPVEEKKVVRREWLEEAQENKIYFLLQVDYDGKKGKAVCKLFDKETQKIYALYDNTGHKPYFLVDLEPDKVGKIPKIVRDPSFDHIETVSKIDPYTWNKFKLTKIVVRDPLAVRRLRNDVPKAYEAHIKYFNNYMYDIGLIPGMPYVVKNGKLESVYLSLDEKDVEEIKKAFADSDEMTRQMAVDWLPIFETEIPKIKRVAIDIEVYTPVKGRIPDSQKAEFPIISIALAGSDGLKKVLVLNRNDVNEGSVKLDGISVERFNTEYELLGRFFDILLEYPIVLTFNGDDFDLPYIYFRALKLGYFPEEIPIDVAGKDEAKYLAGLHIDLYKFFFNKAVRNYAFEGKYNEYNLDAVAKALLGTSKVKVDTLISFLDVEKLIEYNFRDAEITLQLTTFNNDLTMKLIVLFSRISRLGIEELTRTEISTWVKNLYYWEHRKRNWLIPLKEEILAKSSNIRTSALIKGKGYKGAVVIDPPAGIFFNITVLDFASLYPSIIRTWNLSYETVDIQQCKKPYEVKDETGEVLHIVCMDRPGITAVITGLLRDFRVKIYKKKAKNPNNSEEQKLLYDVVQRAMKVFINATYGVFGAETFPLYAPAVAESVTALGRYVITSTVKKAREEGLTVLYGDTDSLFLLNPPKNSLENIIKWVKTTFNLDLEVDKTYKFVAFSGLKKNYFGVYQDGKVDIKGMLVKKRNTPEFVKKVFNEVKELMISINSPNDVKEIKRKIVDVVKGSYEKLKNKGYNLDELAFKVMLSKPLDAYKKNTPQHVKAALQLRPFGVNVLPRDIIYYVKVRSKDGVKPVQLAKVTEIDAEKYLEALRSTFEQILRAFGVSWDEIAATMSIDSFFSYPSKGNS
smiles,measurement,setting,value
"Cl.[H]/N=C(\N)NN=Cc1cn(C(=O)c2cccc3ccccc23)c2ccc(Cl)cc12 [IAG-10, (E)-2-((1-(1-naphthoyl)-5-chloro-1H-indol-3-yl)-methylene)hydrazine-1-carboximidamide hydrochloride]",polymerase activity in presence of compound,hpol λ,only hpol κ activity was inhibited
same,polymerase activity in presence of compound,hpol ι,only hpol κ was inhibited
same,DNA damage (% DNA in tail) compared to control,"[1]; 0.5 μM IAG-10 alone, 1 h",approximately twofold
same,DNA damage (% DNA in tail),"[1]; 100 μM TMZ + 0.5 μM IAG-10, compared with TMZ alone",increased even further
same,IC50,"hpol η; IC50, 0.2 nM hpol η, 2 nM DNA",22.5 µM
same,IC50,"hpol η; IC50, 1 nM hpol η, 50 nM DNA",14.3 µM
same,"increase in the Kd,DNA",[2],20–30%
same,polymerase activity in presence of compound,pol Dpo1,only hpol κ activity was inhibited

# From article PMC7357868 (ACS chemical biology, 2019)
